Data set [1] concerns the target T1, Tubulin (Homo sapiens) (UniProt P68371+Q9H4B7+P0DPH7+P68366+Q13509+Q71U36+P04350+Q3ZCM7+P07437+P68363+Q9BQE3+Q6PEY2+Q13885+Q9BVA1+Q9BUF5). The data set is described as follows: Stabilization of microtubules in human QBI293 cells assessed as fold change in acetylated tubulin levels at 10 uM after 4 hrs by ELISA relative to cevipabulin. Format: cell-based. On the technique in general: An ELISA detects its analyte on a solid surface through an enzyme-linked reagent.

Data set [2] addresses T1, Tubulin (Homo sapiens). The data set is described as follows: Stabilization of microtubules in human QBI293 cells assessed as fold change in acetylated tubulin levels at 1 uM after 4 hrs by ELISA relative to DMSO. Format: cell-based. In outline: (§1)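 QBI293 cells were grown in DMEM with 10% FBS, 2 mM L-glutamine and penicillin/streptomycin, then plated at 6 × 10^5 cells/well and left overnight. Medium was replaced with fresh medium holding vehicle (DMSO) or compound, and cells were incubated 4 h. Whole-cell extract supernatants were protein-normalized by BCA assay. AcTub and α-tubulin were quantified by ELISA against standard curves. Values are fold-change over DMSO, analysed by one-way ANOVA.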

Data set [3] concerns the target T1, Tubulin (Homo sapiens). Put plainly: Stabilization of microtubules in human QBI293 cells assessed as fold change in alpha tubulin levels at 10 uM after 4 hrs by ELISA relative to DMSO. Format: cell-based. In outline:
as §1

Data set [4] concerns the target T1, Tubulin (Homo sapiens). Put plainly: Stabilization of microtubules in human QBI293 cells assessed as fold change in alpha tubulin levels at 1 uM after 4 hrs by ELISA relative to DMSO. Type of data set: cell-based. In outline: as §1
The target of data set [5] is T1, Tubulin (Homo sapiens). The data set is described as follows: Stabilization of microtubules in human QBI293 cells assessed as increase in acetylated tubulin levels after 4 hrs by ELISA. Type of data set: cell-based. In outline:
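QBI293 cells are grown in DMEM with 10% FBS, 2 mM L-glutamine and penicillin/streptomycin, plated at 6 × 10^5 cells/well and incubated overnight. […] Acetyl- and total α-tubulin in whole-cell extract supernatants are measured by ELISA against standard curves, with protein by BCA. Values are fold-change over DMSO; AcTub is also given relative to 100 nM cevipabulin positive control. Significance is by one-way ANOVA.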

In data set [6] the target is T1, Tubulin (Homo sapiens). Put plainly: Stabilization of microtubules in human QBI293 cells assessed as fold change in acetylated tubulin levels at 10 uM after 4 hrs by ELISA relative to DMSO. Format: cell-based. In outline: as §1
Data set [7] deals with T1, Tubulin (Homo sapiens). The data set is described as follows: Stabilization of microtubules in human QBI293 cells assessed as fold change in acetylated tubulin levels at 1 uM after 4 hrs by ELISA relative to cevipabulin. Format: cell-based.
Data set [8] in a line: n-octanol-water distribution coefficient, log D of the compound at pH 7.4 by shake flask method. Format: physicochemical. In outline: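 Distribution coefficient between n-octanol and water at pH 7.4, measured by shake-flask method.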

Our source for the fold change (FC), Activity and logD values is ChEMBL document CHEMBL4732138, “Evaluation of the Structure-Activity Relationship of Microtubule-Targeting 1,2,4-Triazolo[1,5-a]pyrimidines Identifies New Candidates for Neurodegenerative Tauopathies” (J Med Chem, 2021).

SMILES strings stand for the structures.

Take `CC(CF)Nc1c(-c2c(F)cc(F)cc2F)c(Cl)nc2ncnn12` (stereo not drawn): the fold change (FC) in data set [1] amounted to 0.35; in data set [2] it was 1.32; in data set [3], 1.09; in data set [4], 0.92; in data set [6] it was 1.5; in data set [7] it was 0.3. Besides, the Activity entry in data set [5] was “Dose-dependent effect”.
As to `C[C@H](Nc1c(-c2ccc(F)cc2)c(Cl)nc2ncnn12)C(F)(F)F`, the fold change (FC) in data set [1] was 0.16; in data set [2], 1.05; in data set [3], 1.13; in data set [4] it was 1.04; in data set [6], 2.41; in data set [7] it was 0.07. In data set [5], the Activity entry is “Dose-dependent effect”.
As for `Fc1cc(F)c(-c2c(Cl)nc3ncnn3c2NC2CCC2)c(F)c1`, the fold change (FC) is 0.23 in data set [1]; 0.97 in data set [2]; 0.95 in data set [3]; 0.94 in data set [4]; 1.75 in data set [6]; 0.13 in data set [7]. Besides, in data set [5], the Activity result was “Dose-dependent effect”.
On to `CC(C)CNc1c(-c2c(F)cc(F)cc2F)c(Cl)nc2ncnn12`, for which the fold change (FC) was 0.53 in data set [1]; 1.63 in data set [2]; 0.99 in data set [3]; 1.3 in data set [4]; 2.28 in data set [6]; 0.38 in data set [7]. The Activity entry in data set [5] is “Dose-dependent effect”.
For `Fc1cc(F)c(-c2c(Cl)nc3ncnn3c2N2CCCCCCC2)c(F)c1`, the fold change (FC) in data set [1] is 0.7; in data set [2] it was 3.7; in data set [3], 1.28; in data set [4], 1.01; in data set [6], 7.16; in data set [7], 0.36. Besides, in data set [5], the Activity result is “Dose-dependent effect”.
Consider `C[C@H](Nc1c(-c2ccccc2)c(Cl)nc2ncnn12)C(F)(F)F`, for which the fold change (FC) in data set [1] came to 0.3; in data set [2], 1.11; in data set [3], 1.03; in data set [4], 1.09; in data set [6], 2.07; in data set [7], 0.12. Also, the Activity entry in data set [5] was “Dose-dependent effect”.
`C[C@H](Nc1c(-c2c(F)cc([N+](=O)[O-])cc2F)c(Cl)nc2ncnn12)C(F)(F)F`: the fold change (FC) in data set [1] amounted to 1.23; in data set [2], 3.24; in data set [3], 0.94; in data set [4], 0.96; in data set [6] it was 6.65; in data set [7], 0.6. The Activity entry in data set [5] is “Dose-dependent effect”.
Consider `Fc1cc(F)c(-c2c(Cl)nc3ncnn3c2N2CCCCC2)c(F)c1`, for which the fold change (FC) in data set [1] is 0.33; in data set [2], 2.21; in data set [3], 1.2; in data set [4] it was 1.23; in data set [6], 5.84; in data set [7], 0.13. Moreover, the Activity result in data set [5] is “Dose-dependent effect”.
Turning to `CC(Nc1c(-c2c(F)cc(F)cc2F)c(Cl)nc2ncnn12)C(F)F` (stereo not drawn), the fold change (FC) was determined as 0.35 in data set [1]; 1.28 in data set [2]; 1.17 in data set [3]; 1.19 in data set [4]; 1.82 in data set [6]; 0.3 in data set [7]. For the same compound, the Activity entry in data set [5] was “Dose-dependent effect”.
Take `Fc1cc(F)c(-c2c(Cl)nc3ncnn3c2NCc2ccccc2)c(F)c1`: the fold change (FC) amounted to 0.22 in data set [1]; 1.05 in data set [2]; 1.06 in data set [3]; 1 in data set [4]; 1.49 in data set [6]; 0.16 in data set [7]. Moreover, in data set [5], the Activity entry is “Dose-dependent effect”.
For `C[C@H](Nc1c(-c2ccc(F)cc2F)c(Cl)nc2ncnn12)C(F)(F)F`, the fold change (FC) in data set [1] turned out to be 0.27; in data set [2], 1.54; in data set [3], 0.86; in data set [4], 0.99; in data set [6] it was 3.19; in data set [7] it was 0.13. In addition, the Activity result in data set [5] was “Dose-dependent effect”.
Turning to `C[C@H](Nc1c(-c2ccc(F)c(F)c2F)c(Cl)nc2ncnn12)C(F)(F)F`, the fold change (FC) in data set [1] was 0.34; in data set [2] it was 1.5; in data set [3] it was 0.88; in data set [4], 1.11; in data set [6], 4.28; in data set [7], 0.12. For the same compound, in data set [5], the Activity entry was “Dose-dependent effect”.
As for `C[C@@H](Nc1c(-c2c(F)cc(F)cc2F)c(Cl)nc2ncnn12)C(F)(F)F`, the fold change (FC) in data set [1] was 0.43; in data set [2], 1.39; in data set [3] it was 1.47; in data set [4], 1.23; in data set [6] it was 2.47; in data set [7], 0.24. In data set [5], the Activity result is “Dose-dependent effect”.
Regarding `CC(C)[C@@H](C)Nc1c(-c2ccc(C#N)cc2F)c(Cl)nc2ncnn12` (stereo in doubt; 67), the logD in data set [8] (n-octanol/water, read-out: logD) was determined as 2.9.
In turn, `CC(C)[C@@H](C)Nc1c(-c2ccc(C#N)cc2F)c(Cl)nc2ncnn12` (stereo in doubt; 68) came in with a logD in data set [8] (octanol/water) of 2.67.
As to `Fc1cc(F)c(-c2c(Cl)nc3ncnn3c2N2CCC2)c(F)c1`, the fold change (FC) in data set [1] came out at 0.32; in data set [2], 0.98; in data set [3], 1.17; in data set [4], 0.96; in data set [6] it was 1.22; in data set [7] it was 0.26. In addition, the Activity entry in data set [5] was “Dose-dependent effect”.
As to `Fc1cc(F)c(-c2c(Cl)nc3ncnn3c2N2CCCC2)c(F)c1`, the fold change (FC) worked out at 0.16 in data set [1]; 1.14 in data set [2]; 1.18 in data set [3]; 1.12 in data set [4]; 2.74 in data set [6]; 0.07 in data set [7]. Further, the Activity result in data set [5] was “Dose-dependent effect”.
In the case of `C[C@H](Nc1c(-c2c(F)cc(C(F)(F)F)cc2F)c(Cl)nc2ncnn12)C(F)(F)F`, the fold change (FC) in data set [1] came to 0.16; in data set [2] it was 1.09; in data set [3], 1.02; in data set [4], 1.06; in data set [6], 1.39; in data set [7], 0.13. The Activity result in data set [5] is “Dose-dependent effect”.
`Fc1cc(F)c(-c2c(Cl)nc3ncnn3c2NC2CCCCC2)c(F)c1`: the fold change (FC) in data set [1] is 0.23; in data set [2], 1.13; in data set [3], 0.99; in data set [4], 1.07; in data set [6], 3.51; in data set [7], 0.07. Also, in data set [5], the Activity entry is “Dose-dependent effect”.
As for `C[C@H](Nc1c(-c2ccc(F)c(F)c2)c(Cl)nc2ncnn12)C(F)(F)F`, the fold change (FC) in data set [1] was determined as 0.12; in data set [2], 1.85; in data set [3], 1.13; in data set [4], 1.01; in data set [6], 4.76; in data set [7] it was 0.05. For the same compound, the Activity result in data set [5] was “Dose-dependent effect”.

The logD is the decadic logarithm of the distribution of all forms, ionised or not, between an organic phase and buffer at a given pH.
